Compounds with a hit are over-represented: about 2.2% of the library has one in this group of screens.
FLuc stim CS = FLuc activators, initial screening, artefact control for FLuc-dependent activation tests, biochemical, ATPlite luminescence | activation factor at 10 µM | ATPlite luciferase biochemical, 10 min; 0 = ATP-free wells, 1 = DMSO control | 200,000 tested, under 10 active | Luciferin 4-monooxygenase (Photinus pyralis), P08659;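 active means luciferase activation factor, scaled between plate controls, of at least 2 with compound at 10 µM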
Target sequence (P08659 whole entry, looked up): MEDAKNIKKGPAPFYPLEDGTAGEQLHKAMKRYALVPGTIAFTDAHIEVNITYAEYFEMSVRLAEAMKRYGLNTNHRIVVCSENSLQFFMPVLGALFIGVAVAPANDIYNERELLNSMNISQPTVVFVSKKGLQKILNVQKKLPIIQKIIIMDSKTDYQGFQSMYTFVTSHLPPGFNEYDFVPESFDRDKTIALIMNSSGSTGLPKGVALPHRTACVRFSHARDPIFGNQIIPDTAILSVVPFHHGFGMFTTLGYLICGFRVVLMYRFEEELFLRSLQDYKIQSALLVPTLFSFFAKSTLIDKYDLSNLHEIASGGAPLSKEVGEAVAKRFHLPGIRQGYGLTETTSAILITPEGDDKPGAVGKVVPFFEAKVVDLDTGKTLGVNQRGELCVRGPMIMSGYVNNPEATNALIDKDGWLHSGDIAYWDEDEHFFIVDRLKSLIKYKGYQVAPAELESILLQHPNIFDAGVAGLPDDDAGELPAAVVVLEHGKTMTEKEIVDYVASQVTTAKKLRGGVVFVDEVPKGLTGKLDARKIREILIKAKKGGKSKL
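System: luciferase plus luciferin reagent, cell-free; medium: PBS as buffer for the ATP substrate; dosing: test compounds dosed from 2 mM stocks in 100% DMSO; timing: 10 min post-reagent at room temperature; measured by: luminescence measurement of luciferase light output; evaluation: luciferase activation, seen as luminescence increase over controls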
TRAIL sens C8 = viability loss with TRAIL in NB7+C8 cells, primary screen, TRAIL sensitizer project, cell-based, ATPlite luminescence | inhibition (viability loss, TRAIL sensitization), % at 10 µM | hit rate 1% among 360,000 | AID 624354, 2012;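 active means compounds causing at least 50% loss of cell viability in the single-dose screen, relative to plate controls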
FLuc inh counter = firefly luciferase enzyme inhibitors, primary screen, artefact control for luciferase-based inhibitor screens, biochemical, luminescence, ATPLite. 10 min. inhibition, % at 10 µM. hit rate 1.5% among 200,000. AID 1006, 2008;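 active means inhibition above about 50% when tested at 10 µM, limit read from the data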
PPC-1+TRAIL kill = compounds killing PPC-1 cancer cells with TRAIL present, primary screen, TRAIL potentiator project, ATPLite luminescence, uHTS; cell killing (% activity), % at 4 µM or 5 µM; hit rate 0.41% among 220,000; PPC-1 cells + TRAIL, ATPLite viability luminescence; AID 1443, 2008;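 active means cell killing above 50% in the first pass at 4 µM, then a duplicate retest at 5 µM averaging 50% or more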;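 further: plate controls were cells with TRAIL plus DMSO for no effect and medium-only wells lacking cells for full effect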
HSP90 refold inh = HSP90 inhibitors, primary screen, cell lysate, luminescence | Heat shock protein HSP 90 (rabbit reticulocyte lysate; luciferase refolding) | Rabbit reticulocyte lysate, luciferase refolding luminescence, 3 h | inhibition, % at 5.6 µM | hit rate 0.91% among 290,000;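 active means inhibition above the screen-wide mean plus 3 SD, computed separately per campaign, cut at about 16% in these data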;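 further: 0% = DMSO wells and 100% = 60 µM geldanamycin wells; inhibitors lower the luminescence because luciferase stays unfolded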
STAT3 inh = IL-6 driven STAT3 reporter inhibitors, primary screen, U3A cells, luciferase, luminescence, MLSCN library. hit rate 0.89% among 190,000. IL-6 STAT3-luciferase reporter; host cell line lacks STAT1. inhibition, % at 5.5 µM;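 active means inhibition above the mean inhibition across all screened compounds plus 3 SD, cut at about 44% in these data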;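 further: 0% = DMSO only wells and 100% = 100 µM nifuroxazide control wells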
* marks the source's active call; other numbers are inactive results; x = no result given.

SMILES	FLuc stim CS	TRAIL sens C8	FLuc inh counter	PPC-1+TRAIL kill	HSP90 refold inh	STAT3 inh
CN(C)c1ccc(C(=O)/C=C/c2ccco2)cc1	0.1	54*	91*	6	7	32
OC(COCC1COc2ccccc2O1)CN1CCc2ccccc2C1 (configuration not stated)	1	7	2	-6	-1	1
COc1ccc(-c2coc3cc(O)ccc3c2=O)cc1O	0.5	16	54*	23	1	x
Cc1c(CNCCc2ccccc2Cl)c(C(=O)O)c(C)n1-c1ccccc1	x	-9	x	x	6	x
COc1ccc(-c2cn3cccnc3n2)cc1F	0.4	28	57*	37	1	16
O=C(Nc1ccc(F)cc1)C(c1ccncc1)N1CCN(c2cccc(C(F)(F)F)n2)CC1 (configuration not stated)	x	12	x	x	x	x
O=C(Cc1cccs1)Nc1cccc(-c2nc3cc4ccccc4cc3[nH]2)c1	0.2	73*	75*	47	3	9
O=C(Nc1nc2c(s1)CCCC2)c1cccnc1	0.6	9	35	19	3	7
Cc1nn(C2CCS(=O)(=O)C2)c2nc(C3CC3)cc(C(=O)Nc3cccc(C#N)c3)c12 (configuration not stated)	x	0	x	x	x	x
CCOC(=O)C1=C(C)NC2=C(C(=O)CC(c3ccc(OC)c(OC)c3)C2)C1c1ccc(C)o1 (configuration not stated)	1.1	-14	-5	1	-3	14
O=C(Oc1c(CN2CCOCC2)cc(Cl)c2cccnc12)c1ccccc1Br	x	55*	x	0	6	x
COc1ccc(S(=O)(=O)N2CCOCC2)cc1NC(=O)Cn1nnc2ccccc2c1=O	1	-2	-1	4	1	10
O=C(CSc1ncn[nH]1)Nc1ccc(Cl)c(S(=O)(=O)N2CCOCC2)c1	1	-9	-4	6	0	12
Cn1cccc1/C=N/n1c(-c2ccc(C(C)(C)C)cc2)n[nH]c1=S	0.9	54*	7	24	5	3
Cc1ccc(NC(=O)c2cc(C)n(-c3cccc(C)c3)c2C)cc1	0.3	30	74*	20	5	16
O=S(=O)(Oc1ccccc1)c1ccc(Cl)c(Cl)c1	x	-2	x	x	x	x
Cc1ccc(-c2nc3sc(C(N)=O)c(N)c3c3c2CCCC3)cc1	1	15	-3	55*	1	8
CCCCn1c(CCl)nc2cc(S(=O)(=O)N3CCOCC3)ccc21	x	69*	x	x	x	x
COc1ccc2c(c1OC)C(=O)N(c1ccc(OCc3ccccc3)cc1)C2=O	x	10	x	x	-1	x
CN(CC(=O)Nc1ncn[nH]1)S(=O)(=O)c1ccc(Cl)cc1	x	-14	x	x	-7	x
O=C(Nc1nnc(-c2cc(Cl)ccc2Cl)o1)c1ccco1	x	52*	x	x	x	x
O=C(N/N=C1\CCCc2ccccc21)c1ccc([N+](=O)[O-])cc1	0.4	25	61*	29	-2	-9
CC(=O)N1CCN(S(=O)(=O)c2ccc(C)cc2)C1C (configuration not stated)	x	0	x	x	x	x
O=C(CCS(=O)(=O)c1ccccc1)Nc1cccc(-c2nc3ccccc3s2)c1	0.7	54*	27	22	1	9
COc1ccccc1CNC(=O)c1cn(C)c2ccc(S(=O)(=O)N3CCCC3)cc2c1=O	1	2	1	12	2	-4
SMILES	FLuc stim CS	TRAIL sens C8	FLuc inh counter	PPC-1+TRAIL kill	HSP90 refold inh	STAT3 inh
Nc1cccnc1S(=O)(=O)c1cccc(C(F)(F)F)c1	x	-19	x	x	x	x
N/C(=N\OC(=O)c1cccs1)c1ccccc1	0.1	11	94*	16	-7	-9
COc1ccc(OCc2nc3ccccc3[nH]2)cc1	0.3	48	70*	44	7	2
CCNC(=O)Cn1cc(C(F)(F)F)cc(Cl)c1=O	x	3	x	3	2	x
CNC(=S)Nc1ccc(-c2nc3ccc(C)cc3s2)cc1	0.5	47	49	40	1	47*
Nc1nc(Sc2ccc([N+](=O)[O-])c3nonc23)c2[nH]cnc2n1	x	75*	x	x	x	x
C[C@H](CO)N1C[C@H](C)[C@@H](CN(C)Cc2ccc(Cl)c(Cl)c2)Oc2c(NC(=O)Cc3ccccc3)cccc2C1=O	x	9	x	x	x	x
Cc1cc(-n2c(SCC(=O)NCCC3=CCCCC3)nc3n[nH]c(C)c3c2=N)ccc1Cl	x	27	x	x	5	x

Source: PubChem
